For assay [1], the target named is T1, Growth hormone secretagogue receptor type 1 (Homo sapiens, UniProt Q92847). In words: Displacement of [125I]His9-ghrelin from human GHSR1a receptor expressed in LLC PK1 cells. It counts as cell-based. A general note: Displacement assays read how much labelled ligand stays bound in the presence of the test substance.
Assay [2] deals with T1, Growth hormone secretagogue receptor type 1. In words: Agonist activity at human GHSR1a receptor expressed in CHO cells assessed as intracellular calcium mobilization at 10 uM relative to ghrelin. It counts as functional, cell-based. The method, boiled down:
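Transiently electroporated hGHS-R1a CHO cells loaded with Fluo-4AM; compound at 10 µM, triplicate, at least 2 independent experiments; fluorescence rise (485/525 nm, 60 s read) compared with buffer-only basal; maximal output taken as that of 0.1 µM ghrelin.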
In general terms: Calcium assays in cells follow changes in intracellular calcium, usually with a dye or a luminescent sensor.

Assay [3] has the same target. In words: Antagonist activity at human GHSR1a receptor expressed in CHO cells assessed as reduction of ghrelin-induced intracellular calcium mobilization. It counts as functional, cell-based.
For assay [4] the target is unchanged. In words: Agonist activity at human GHSR1a receptor expressed in CHO cells assessed as intracellular calcium mobilization. The format is functional, cell-based.
For assay [5] the target is unchanged. In words: Antagonist activity at human GHSR1a receptor expressed in CHO cells assessed as intracellular calcium mobilization.

Data on 24 compounds can be found in ChEMBL document CHEMBL1140779, “Trisubstituted 1,2,4-triazoles as ligands for the ghrelin receptor: on the significance of the orientation and substitution at position 3” (Bioorg Med Chem Lett, 2008).

T1 sequence (Q92847 whole entry): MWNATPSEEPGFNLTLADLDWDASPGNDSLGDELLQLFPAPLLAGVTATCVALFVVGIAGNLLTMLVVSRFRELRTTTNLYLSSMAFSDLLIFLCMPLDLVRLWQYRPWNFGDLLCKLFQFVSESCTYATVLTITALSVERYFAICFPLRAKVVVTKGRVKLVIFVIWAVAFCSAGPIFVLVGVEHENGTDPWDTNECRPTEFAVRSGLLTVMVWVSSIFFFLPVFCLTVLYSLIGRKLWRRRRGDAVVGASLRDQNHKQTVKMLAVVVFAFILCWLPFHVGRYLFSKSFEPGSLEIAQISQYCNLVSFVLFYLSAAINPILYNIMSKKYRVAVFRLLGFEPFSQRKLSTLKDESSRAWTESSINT

For `COc1ccc(Cn2c(Cc3ccccc3)nnc2[C@H](Cc2c[nH]c3ccccc23)NC(=O)C(C)(C)N)cc1`, in assay [1], the IC50 (in general, the midpoint of a concentration-inhibition curve) is > 1000 nM. For the same compound, the Activity in assay [2] worked out at 5%.

`COc1ccc(Cn2c(CCCc3ccccc3)nnc2[C@@H](Cc2c[nH]c3ccccc23)NC(=O)C(C)(C)N)cc1`: in assay [2], the Activity is 0%. The IC50 in assay [3] is 600 nM.

`COc1ccc(Cn2c(CCc3c[nH]c4ccccc34)nnc2[C@H](Cc2c[nH]c3ccccc23)NC(=O)C2CCOCC2)cc1` yielded an IC50 in assay [1] of 1300 nM. Moreover, in assay [2], the Activity stood at 0%. In assay [4], the EC50 (commonly the midpoint of the concentration-response curve) came out at 24 nM.

On to `COc1ccc(Cn2c(CCc3c[nH]c4ccccc34)nnc2[C@@H](COCc2ccccc2)NC(=O)C(C)(C)N)cc1`, for which, in assay [1], the IC50 stood at 800 nM. The Activity in assay [2] was 0%.

As to `COc1ccc(Cn2c(CCc3c[nH]c4ccccc34)nnc2[C@@H](Cc2c[nH]c3ccccc23)NC(=O)c2ccccn2)cc1`, the IC50 in assay [1] came out at 8 nM. Further, the Activity in assay [2] amounted to 0%.

Take `COc1ccc(Cn2c(CCc3c[nH]c4ccccc34)nnc2[C@@H](Cc2c[nH]c3ccccc23)NC(=O)C(C)(C)N)c(OC)c1`: the Activity in assay [2] came to 0%. In assay [3], the IC50 is 620 nM.

Regarding `COc1ccc(Cn2c(CCc3ccccc3)nnc2[C@H](Cc2c[nH]c3ccccc23)NC(=O)C(C)(C)N)c(OC)c1`, the half-inhibitory concentration (IC50) in assay [1] was 450 nM. Also, in assay [2], the Activity was 4%.

Take `COc1ccc(Cn2c(CCc3ccccc3)nnc2[C@@H](Cc2c[nH]c3ccccc23)NC(=O)C(C)(C)N)cc1`: in assay [2], the Activity was found to be 2%. The IC50 in assay [3] came out at 275 nM.

In assay [1], `COc1ccc(Cn2c(CCc3c[nH]c4ccccc34)nnc2[C@@H](CC(=O)OCc2ccccc2)NC(=O)C(C)(C)N)cc1` came in with an IC50 of 450 nM. For the same compound, in assay [2], the Activity was 5%.

For the compound `COc1ccc(Cn2c(CCCc3ccccc3)nnc2[C@H](Cc2c[nH]c3ccccc23)NC(=O)C(C)(C)N)cc1`, the IC50 in assay [1] was > 1000 nM. The Activity in assay [2] is 17%.

In the case of `COc1ccc(Cn2c(CCc3c[nH]c4ccccc34)nnc2[C@@H](Cc2ccccc2)NC(=O)C(C)(C)N)cc1`, in assay [1], the half-inhibitory concentration (IC50) was 200 nM. In assay [2], the Activity turned out to be 6%.

On to `COc1ccc(Cn2c(Cc3ccccc3)nnc2[C@@H](Cc2c[nH]c3ccccc23)NC(=O)C(C)(C)N)c(OC)c1`, for which the Activity in assay [2] is 0%.

Regarding `COc1ccc(Cn2c(CCc3c[nH]c4ccccc34)nnc2[C@@H](Cc2c[nH]c3ccccc23)NC(=O)[C@@H]2CCCN2)cc1`, the Kb (in general, the affinity of an antagonist, worked out from how it opposes an agonist) in assay [5] amounted to 6 nM.

As to `COc1ccc(Cn2c(CCc3c[nH]c4ccccc34)nnc2[C@@H](Cc2c[nH]c3ccccc23)NC(=O)C(C)(C)N)cc1`, in assay [3], the IC50 was 190 nM.

In the case of `COc1ccc(Cn2c(CCc3c[nH]c4ccccc34)nnc2[C@H](Cc2c[nH]c3ccccc23)NC(=O)C(C)(C)N)c(OC)c1`, the Activity in assay [2] worked out at 4%. Besides, in assay [3], the IC50 was 3200 nM and the Kb worked out at 69 nM.

`COc1ccc(Cn2c(Cc3ccccc3)nnc2[C@H](Cc2c[nH]c3ccccc23)NC(=O)C(C)(C)N)c(OC)c1`: the IC50 in assay [1] was > 1000 nM. Besides, the Activity in assay [2] is 11%.

Regarding `COc1ccc(Cn2c(Cc3ccccc3)nnc2[C@@H](Cc2ccccc2)NC(=O)C(C)(C)N)cc1`, in assay [1], the concentration for half-maximal inhibition (IC50) was > 1000 nM. Also, the Activity in assay [2] was found to be 6%.

Consider `COc1ccc(Cn2c(CCc3ccccc3)nnc2[C@H](Cc2c[nH]c3ccccc23)NC(=O)C(C)(C)N)cc1`, for which the IC50 in assay [1] was > 1000 nM. Moreover, the Activity in assay [2] worked out at 0%.

As to `COc1ccc(Cn2c(CCc3c[nH]c4ccccc34)nnc2[C@H](Cc2c[nH]c3ccccc23)NC(=O)C2CCNCC2)cc1`, the IC50 in assay [1] came out at 7 nM. Besides, the Activity in assay [2] came out at 100%. Further, in assay [4], the EC50 worked out at 32 nM.

In the case of `COc1ccc(Cn2c(CCc3c[nH]c4ccccc34)nnc2[C@H](Cc2c[nH]c3ccccc23)NC(=O)C(C)(C)N)cc1`, the half-inhibitory concentration (IC50) in assay [1] is 140 nM. In addition, the Activity in assay [2] came to 31%.

As for `COc1ccc(Cn2c(CCc3ccccc3)nnc2[C@@H](Cc2c[nH]c3ccccc23)NC(=O)C(C)(C)N)c(OC)c1`, the Activity in assay [2] came to 0%. Also, the IC50 in assay [3] is 800 nM.

Compound `COc1ccc(Cn2c(CCc3c[nH]c4ccccc34)nnc2[C@@H](Cc2c[nH]c3ccccc23)NC(=O)C2CCOCC2)cc1` returned an IC50 in assay [1] of 45 nM. Also, the Activity in assay [2] amounted to 2%. The EC50 in assay [4] amounted to 24 nM.

In the case of `COc1ccc(Cn2c(Cc3ccccc3)nnc2[C@@H](Cc2c[nH]c3ccccc23)NC(=O)C(C)(C)N)cc1`, the Activity in assay [2] amounted to 9%. In assay [3], the half-maximal inhibitory concentration (IC50) worked out at 870 nM and the Kb came out at 19 nM.

As for `COc1ccc(Cn2c(CCc3c[nH]c4ccccc34)nnc2[C@H](Cc2c[nH]c3ccccc23)NC(=O)[C@@H]2CCCN2)cc1`, the IC50 in assay [1] was determined as 650 nM. For the same compound, the Activity in assay [2] worked out at 0%. For the same compound, the Kb in assay [5] amounted to 440 nM.
